GPR7 antag: human neuropeptides B/W receptor 1 antagonism; P48145; GPR7-expressing cells, fluorescence antagonist assay; inhibition, % at 4.4 µM; 290,000 tested, 1.1% active; AID 1861; in the data active means inhibition above about 16%, passing the limit was not always enough;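 further: cells stimulated with the agonist NPW; 0% = agonist with vehicle and 100% = vehicle without agonist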
TRPML3 ag: human mucolipin-3 channel agonism; activation, % at 3 µM; 220,000 tested, 0.29% active; HEK293 TRPML3-YFP, Fluo-8 calcium fluorescence; 100% = the carbachol control signal; Q8TDD5; AID 1448;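 active means activation above its plate's cutoff, the mean activation of the plate's test wells plus 3 SD, cut at about 12% in these data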;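 further: 0% = DMSO only wells and 100% = carbachol wells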
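Test system – HEK293 line with stable expression of human TRPML3-YFP channel · Control set – carbachol 87 µM final as high control (100%), DMSO as low control (0%) · Signal – Fluo-8 calcium dye fluorescence, ex 470-495, em 515-575 nm · Incubation – 1-h 37 °C dye load, 5-s basal, 120-s post-compound reads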
LANA-H2A inh: blocks KSHV LANA binding to histone H2A/H2B; Q9QR71; cell-free LANA-H2A/H2B peptide, fluorescence polarization; inhibition, % (no concentration beside the values); 320,000 tested, 0.6% active; AID 2629; in the data active means inhibition mostly above about 10%, no sharp cut-off; inactive means mostly below about 6.7%
Target sequence (Q9QR71 whole entry, looked up): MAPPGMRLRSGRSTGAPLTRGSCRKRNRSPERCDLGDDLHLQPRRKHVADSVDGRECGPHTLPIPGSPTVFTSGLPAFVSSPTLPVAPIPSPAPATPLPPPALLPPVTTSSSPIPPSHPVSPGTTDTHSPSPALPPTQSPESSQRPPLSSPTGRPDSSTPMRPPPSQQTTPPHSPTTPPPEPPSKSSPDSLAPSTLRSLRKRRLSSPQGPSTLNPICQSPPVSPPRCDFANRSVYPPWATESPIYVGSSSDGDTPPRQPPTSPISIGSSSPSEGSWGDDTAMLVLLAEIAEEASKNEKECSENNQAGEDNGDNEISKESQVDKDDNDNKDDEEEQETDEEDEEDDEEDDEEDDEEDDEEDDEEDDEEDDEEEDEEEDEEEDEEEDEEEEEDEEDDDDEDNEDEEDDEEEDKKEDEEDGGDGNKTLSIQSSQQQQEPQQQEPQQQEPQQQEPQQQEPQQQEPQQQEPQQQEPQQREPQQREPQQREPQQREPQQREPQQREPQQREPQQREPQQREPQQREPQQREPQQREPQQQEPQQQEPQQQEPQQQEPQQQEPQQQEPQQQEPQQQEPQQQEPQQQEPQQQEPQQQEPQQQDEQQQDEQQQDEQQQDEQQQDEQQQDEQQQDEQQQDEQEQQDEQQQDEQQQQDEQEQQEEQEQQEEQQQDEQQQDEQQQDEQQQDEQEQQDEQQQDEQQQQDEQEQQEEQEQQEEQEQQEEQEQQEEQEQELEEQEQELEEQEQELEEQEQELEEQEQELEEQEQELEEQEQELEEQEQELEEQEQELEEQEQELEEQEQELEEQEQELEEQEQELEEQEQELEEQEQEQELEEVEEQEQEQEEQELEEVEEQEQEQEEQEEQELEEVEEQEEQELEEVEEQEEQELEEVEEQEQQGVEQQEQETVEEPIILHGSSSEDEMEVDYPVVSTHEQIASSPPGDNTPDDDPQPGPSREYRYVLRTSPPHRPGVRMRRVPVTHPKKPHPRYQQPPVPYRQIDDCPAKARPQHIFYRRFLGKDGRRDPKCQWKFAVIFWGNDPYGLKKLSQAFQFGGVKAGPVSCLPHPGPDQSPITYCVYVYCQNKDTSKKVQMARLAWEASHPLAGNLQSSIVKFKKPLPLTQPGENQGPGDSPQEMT
TAAR1 agonist: human TAAR1 agonism; 360,000 tested, 0.99% active; CHO RD-HGA16 TAAR1, Fluo-8 calcium fluorescence; vehicle wells 0%, saturating PEA agonist 100%; AID 624467; activation, % at 3 µM; Q96RJ0;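 active means activation above the mean activation of all test compounds in the run plus 3 SD, cut at about 38% in these data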
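System: CHO-derived RD-HGA16 cells with stable Gα16 and human TAAR1. Times: 17-24 h plating, Fluo-8 75 min 37 °C, 30 min RT. Measured by: calcium-sensitive Fluo-8 signal, excitation 470-495, emission 515-575 nm. Read-out basis: % activation relative to PEA EC100 response. Control set: DMSO and PEA EC100. Repeats: no replicates (n 1).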
zfTRPN1 agonist: activates the zebrafish TRPN1 channel; HEK293 zebrafish TRPN1-YFP, Fluo-8 calcium fluorescence; 100% = response to 87 µM carbachol; activation, % at 3 µM; 220,000 tested, 0.18% active;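 active means activation above its plate's cutoff, the mean activation of test wells on that plate plus 3 SD, cut at about 19% in these data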;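 further: 0% = DMSO alone and 100% = 87 µM carbachol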
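Material – zebrafish TRPN1-YFP in HEK293 cells · Doses – 3 µM single point · Schedule – dye 1 h 37 °C plus 30 min RT · Signal – Fluo-8 calcium fluorescence, excitation 470-495 nm, emission 515-575 nm · Read-out – % activation versus carbachol response · Control set – carbachol high, DMSO low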
TAAR1 antag: antagonists of human TAAR1 | CHO RD-HGA16 TAAR1, Fluo-8 calcium fluorescence, antagonist | inhibition, % at 3 µM | 360,000 tested, 1.5% active;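 active means inhibition above a per-plate cutoff, the mean inhibition of test compounds on that plate plus 3 SD, cut at about 49% in these data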;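 further: 0% = DMSO plus EC80 beta-PEA response and 100% = DMSO alone without agonist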
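Test system – hTAAR1-expressing CHO RD-HGA16 cells, Gα16-coupled · Reagent – β-PEA at EC80 concentration, post-compound challenge · Compound dosing – 3 µM, single point · Timing – 140 s kinetic read after compound, 140 s after agonist · Detection – Fluo-8 intracellular calcium dye fluorescence, real-time kinetic reads · Control set – DMSO and EC80 PEA controls · Repeats – n of 1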
nonsel antag count: nonselective antagonist in TAAR1 antagonist counter-screen; inhibition, % at 3 µM; AID 651780; counterscreen cell line, calcium fluorescence, antagonist mode; 2,400 tested, 77% active; shares compounds with TAAR1 antag; in the data active means inhibition above about 22%;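 further: CHO-Ga16 host cells stimulated with ATP at an EC80 level; 0% = agonist EC80 plus vehicle and 100% = vehicle without agonist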
TAAR1 ant conf: confirmation of human TAAR1 antagonists. 2,400 tested, 40% active. inhibition, % at 3 µM. shares compounds with TAAR1 antag. TAAR1-expressing cells, fluorescence antagonist read-out; in the data active means inhibition above about 49%;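 further: CHO-Ga16 host cells challenged with agonist PEA near its EC80; 0% = agonist at EC80 plus vehicle and 100% = vehicle with no agonist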
Ga16 nonsel ag: nonselective Ga16 agonist in TAAR1 antagonist counter-screen | shares compounds with TAAR1 antag | Ga16-expressing cells, calcium fluorescence, agonist counterscreen | activation, % at 3 µM | 2,400 tested, 18% active | AID 651953; in the data active means activation above about 12%;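 further: 0% = vehicle wells and 100% = saturating stimulus response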
TAAR1 ag counter: counter-screen for human TAAR1 antagonists: TAAR1 agonists | shares compounds with TAAR1 antag | hTAAR1 cell line, fluorescence activation, agonist mode | 2,400 tested, 2% active | activation, % at 3 µM; in the data active means activation above about 37%;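 further: CHO cells stably expressing TAAR1 with calcium dye readout; 0% = DMSO vehicle and 100% = full agonist response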
* = called active by the depositor; · = no result given. Hits are enriched below; roughly 3.4% of the tested compounds scored in any of these assays.

SMILES	GPR7 antag	TRPML3 ag	LANA-H2A inh	TAAR1 agonist	zfTRPN1 agonist	TAAR1 antag	nonsel antag count	TAAR1 ant conf	Ga16 nonsel ag	TAAR1 ag counter
COc1ccc(N2CCN(C(=O)c3cc4c(s3)-c3ccccc3S(=O)(=O)C4)CC2)cc1	-10	1	-1	13	2	52*	30*	42	7	9
O=C(C1CC(=O)N(c2ccc(F)cc2)C1)N1CCOCC1 (centres undefined)	-10	·	-2	0	·	-7	·	·	·	·
COC(=O)c1ccc2[nH]ccc2c1	1	·	-2	1	·	-2	·	·	·	·
COc1ccc(NC(=O)C(=O)NCC2CCCN2S(=O)(=O)c2cc(C)ccc2C)cc1 (centres undefined)	·	·	-8	-1	·	3	·	·	·	·
COc1cccc(-c2cccc3c4c([nH]c23)[C@@H]2C[C@H]3[C@@H](C(=O)N2CC4)[C@H](C)ON3C)c1	·	·	·	6	·	53*	22*	36	5	9
CC1CCCCC1NC(=O)c1ccc(-n2cncn2)cc1 (centres undefined)	·	·	1	-3	·	93*	13	5	8	5
O=C1[C@@H]2[C@H](C(=O)N1C[C@@H](COCc1ccccc1)Oc1cccc3c1S(=O)(=O)N(CCc1ccc(F)cc1)C[C@H](COCc1ccccc1)O3)[C@@H]1C=C[C@H]2C1	·	·	·	3	·	-7	·	·	·	·
CCc1cc2c(nc1CC)CCCN2Cc1ccccc1C(F)(F)F	·	·	·	-1	·	-16	·	·	·	·
COc1ccc2c(c1)C(C)CC(C)(C)N2C(=O)Nc1ccccc1 (centres undefined)	-21	·	1	6	·	-1	·	·	·	·
Cc1cc(Cn2nc(C(=O)NCC3CC3)cc2-c2ccccc2)on1	·	·	-1	11	·	-21	·	·	·	·
COc1ccc(NC(=O)Cc2csc(NC(=O)Nc3ccccc3OC)n2)c(OC)c1	·	·	3	15	·	69*	17	38	9	10
CCN(CC)c1ncnc2scc(C3COc4ccccc4O3)c12 (centres undefined)	-9	-1	-3	7	-2	53*	8	36	3	9
Cc1ccc(NC(=O)C2COc3ccccc3O2)cc1 (centres undefined)	32	·	3	3	·	7	·	·	·	·
O=C(/C=C/c1ccccc1)NNC(=O)c1cccs1	-3	0	-5	0	0	0	·	·	·	·
COc1ccc(S(=O)(=O)N2CCCC2CNC(=O)C(=O)NC2CCCC2)cc1 (centres undefined)	·	·	·	1	·	-14	·	·	·	·
COc1ccc(-c2cc(C(=O)Nc3ccc(O)cc3)c3ccccc3n2)cc1OC	-1	0	-2	17	5	62*	33*	48	11	9
COC(=O)c1nccnc1N	·	·	·	-2	·	103*	3	1	1	3
CC(=O)Nc1ccc(-c2csc(-c3cccnc3)n2)cc1	-2	·	1	4	·	-6	·	·	·	·
Cc1[nH]c2ccccc2c1CC(=O)Nc1ccc(Nc2cccnc2)c(-c2ccc(C(C)(C)C)cc2)c1	·	·	·	-1	·	-9	·	·	·	·
COC(=O)c1ccc(OCC(=O)Nc2ccccc2C(=O)NC2CC2)cc1	·	·	-2	18	·	62*	30*	48	10	8
COc1ccc(CCNC(=O)Cn2nnc(C(=O)Nc3cc(C)ccc3C)c2N)cc1OC	-4	·	-6	2	·	-16	·	·	·	·

Screening results from PubChem.
